Experiments:
[1] = system: Acinetobacter baumannii; experiment: Antibacterial activity against 98 member subset of carbapenem resistant Acinetobacter baumannii assessed as assessed as inhibition of bacterial growth by microdilution method; type: functional
Method in brief: (§1)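 Broth microdilution in Chelex-treated, iron-depleted cation-adjusted Mueller-Hinton broth, following the protocol used for siderophore-containing antibiotics; inoculum lowered to 6 × 10^4 cfu/mL; MIC read as growth inhibition, in μg/mL.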

[2] = system: Acinetobacter baumannii; experiment: Antibacterial activity against carbapenem resistant Acinetobacter baumannii isolate PR-325 assessed as bacterial growth inhibition by microdilution method; type: functional; method in brief: as §1
[3] = system: Acinetobacter baumannii; experiment: Antibacterial activity against carbapenem resistant Acinetobacter baumannii isolate PR-326 assessed as bacterial growth inhibition by microdilution method; type: functional; method in brief: as §1
[4] = system: Acinetobacter baumannii; experiment: Antibacterial activity against carbapenem resistant Acinetobacter baumannii isolate PR-380 assessed as bacterial growth inhibition by microdilution method; type: functional; method in brief: as §1
[5] = system: Acinetobacter baumannii; experiment: Antibacterial activity against carbapenem resistant Acinetobacter baumannii isolate PR-459 assessed as bacterial growth inhibition by microdilution method; type: functional; method in brief: as §1
[6] = system: Acinetobacter baumannii; experiment: Antibacterial activity against carbapenem resistant Acinetobacter baumannii isolate PR-342 assessed as inhibition of bacterial growth at 1:1 compound to sulbactam concentration by microdilution method; type: functional
Method in brief: (§2)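 Iron-depleted (Chelex-treated) cation-adjusted Mueller-Hinton broth microdilution; inoculum 6 × 10^4 cfu/mL. Test agent and sulbactam mixed 1:1 by mass and serially 2-fold diluted together. MIC in μg/mL.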

[7] = system: Acinetobacter baumannii; experiment: Antibacterial activity against carbapenem resistant Acinetobacter baumannii isolate PR-345 assessed as inhibition of bacterial growth at 1:1 compound to sulbactam concentration by microdilution method; type: functional; method in brief: as §2
[8] = system: Acinetobacter baumannii; experiment: Antibacterial activity against carbapenem resistant Acinetobacter baumannii isolate PR-351 assessed as inhibition of bacterial growth at 1:1 compound to sulbactam concentration by microdilution method; type: functional; method in brief: as §2
[9] = system: Acinetobacter baumannii; experiment: Antibacterial activity against carbapenem resistant Acinetobacter baumannii isolate PR-384 assessed as inhibition of bacterial growth at 1:1 compound to sulbactam concentration by microdilution method; type: functional; method in brief: as §2
[10] = system: Acinetobacter baumannii; experiment: Antibacterial activity against carbapenem resistant Acinetobacter baumannii isolate PR-482 assessed as inhibition of bacterial growth at 1:1 compound to sulbactam concentration by microdilution method; type: functional; method in brief: as §2
[11] = Antibacterial activity against carbapenem susceptible Acinetobacter nosocomialis isolate PR-362 assessed as inhibition of bacterial growth at 1:1 compound to sulbactam concentration by microdilution method; type: functional
Method in brief: (§3)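 Broth microdilution MIC in Chelex-treated, iron-depleted cation-adjusted Mueller-Hinton broth, inoculum 6 × 10^4 cfu/mL. Compound and sulbactam combined 1:1 by mass in a 2-fold dilution series.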

[12] = Antibacterial activity against carbapenem susceptible Acinetobacter nosocomialis isolate PR-365 assessed as inhibition of bacterial growth at 1:1 compound to sulbactam concentration by microdilution method; type: functional; method in brief: as §3
[13] = Antibacterial activity against carbapenem susceptible Acinetobacter nosocomialis isolate PR-412 assessed as inhibition of bacterial growth at 1:1 compound to sulbactam concentration by microdilution method; type: functional
Method in brief: (§4)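 Broth microdilution MIC in iron-depleted (Chelex resin-treated) cation-adjusted Mueller-Hinton broth, following the protocol used for siderophore-containing antibiotics. Inoculum was lowered to 6 × 10^4 cfu/mL.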

[14] = Antibacterial activity against carbapenem susceptible Acinetobacter nosocomialis isolate PR-491 assessed as inhibition of bacterial growth at 1:1 compound to sulbactam concentration by microdilution method; type: functional; method in brief: as §3
[15] = system: Acinetobacter baumannii; experiment: Antibacterial activity against carbapenem resistant Acinetobacter baumannii isolate PR-314 assessed as inhibition of bacterial growth in presence of 20 ug/ml sulbactam by microdilution method; type: functional; details: dose 20 µg/ml
[16] = system: Acinetobacter baumannii; experiment: Antibacterial activity against carbapenem resistant Acinetobacter baumannii isolate PR-325 assessed as inhibition of bacterial growth in presence of 20 ug/ml sulbactam by microdilution method; type: functional; details: dose 20 µg/ml
[17] = system: Acinetobacter baumannii; experiment: Antibacterial activity against carbapenem resistant Acinetobacter baumannii isolate PR-351 assessed as inhibition of bacterial growth in presence of 20 ug/ml sulbactam by microdilution method; type: functional; details: dose 20 µg/ml
[18] = system: Acinetobacter baumannii; experiment: Antibacterial activity against carbapenem resistant Acinetobacter baumannii isolate PR-401 assessed as inhibition of bacterial growth in presence of 20 ug/ml sulbactam by microdilution method; type: functional; details: dose 20 µg/ml
[19] = system: Acinetobacter baumannii; experiment: Antibacterial activity against carbapenem resistant Acinetobacter baumannii isolate PR-423 assessed as inhibition of bacterial growth in presence of 20 ug/ml sulbactam by microdilution method; type: functional; details: dose 20 µg/ml
[20] = Antibacterial activity against carbapenem susceptible Acinetobacter nosocomialis isolate PR-362 assessed as inhibition of bacterial growth in presence of 20 ug/ml sulbactam by microdilution method; type: functional; details: dose 20 µg/ml
Method in brief: (§5)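 MIC by broth microdilution using iron-depleted (Chelex-treated) cation-adjusted Mueller-Hinton broth and 6 × 10^4 cfu/mL inoculum. Compound serially diluted with sulbactam held constant at 20 μg/mL.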

[21] = Antibacterial activity against carbapenem susceptible Acinetobacter nosocomialis isolate PR-412 assessed as inhibition of bacterial growth in presence of 20 ug/ml sulbactam by microdilution method; type: functional; details: dose 20 µg/ml; method in brief: as §5
[22] = Antibacterial activity against carbapenem susceptible Acinetobacter nosocomialis isolate PR-491 assessed as inhibition of bacterial growth in presence of 20 ug/ml sulbactam by microdilution method; type: functional; details: dose 20 µg/ml; method in brief: as §5
[23] = system: Acinetobacter baumannii; experiment: Antibacterial activity against carbapenem susceptible Acinetobacter baumannii isolate PR-452 assessed as inhibition of bacterial growth in presence of 20 ug/ml sulbactam by microdilution method; type: functional; details: dose 20 µg/ml; method in brief: as §5
[24] = system: Acinetobacter baumannii; experiment: Antibacterial activity against carbapenem susceptible Acinetobacter baumannii isolate PR-464 assessed as inhibition of bacterial growth in presence of 20 ug/ml sulbactam by microdilution method; type: functional; details: dose 20 µg/ml; method in brief: as §5
[25] = target: COX-1 (Homo sapiens, UniProt P23219); experiment: Inhibition of COX-1 (unknown origin) at 30 uM
COX-1, sequence (P23219 whole entry): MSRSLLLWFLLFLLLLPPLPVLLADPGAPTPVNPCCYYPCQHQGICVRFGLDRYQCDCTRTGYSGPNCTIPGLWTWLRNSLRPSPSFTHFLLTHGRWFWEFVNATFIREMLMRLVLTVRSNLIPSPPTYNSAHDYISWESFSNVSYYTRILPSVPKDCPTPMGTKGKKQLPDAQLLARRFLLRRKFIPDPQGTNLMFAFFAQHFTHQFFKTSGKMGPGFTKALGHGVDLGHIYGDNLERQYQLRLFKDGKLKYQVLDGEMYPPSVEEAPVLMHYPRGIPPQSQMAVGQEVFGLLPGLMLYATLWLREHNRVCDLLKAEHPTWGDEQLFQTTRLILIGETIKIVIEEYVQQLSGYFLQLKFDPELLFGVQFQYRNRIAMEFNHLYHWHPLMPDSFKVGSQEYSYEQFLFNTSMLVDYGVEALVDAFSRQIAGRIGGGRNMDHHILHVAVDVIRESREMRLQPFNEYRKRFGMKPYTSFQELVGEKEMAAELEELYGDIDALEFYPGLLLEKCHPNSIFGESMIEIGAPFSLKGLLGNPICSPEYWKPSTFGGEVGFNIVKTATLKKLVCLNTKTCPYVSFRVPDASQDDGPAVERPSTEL

[26] = system: Pseudomonas aeruginosa; experiment: Antibacterial activity against wild type Pseudomonas aeruginosa isolate PR-567 assessed as inhibition of bacterial growth by microdilution method; type: functional; method in brief: as §4
[27] = system: Pseudomonas aeruginosa; experiment: Antibacterial activity against wild type Pseudomonas aeruginosa isolate PR-668 leucine at 533 residue assessed as inhibition of bacterial growth by microdilution method; type: functional; method in brief: as §4
[28] = system: Pseudomonas aeruginosa; experiment: Antibacterial activity against wild type Pseudomonas aeruginosa isolate PR-699 assessed as inhibition of bacterial growth by microdilution method; type: functional; method in brief: as §4
[29] = system: Pseudomonas aeruginosa; experiment: Antibacterial activity against Pseudomonas aeruginosa AR-BANK#0229 infected in sc dosed thigh infection mouse model assessed as reduction in CFU treated four times at 6 hrs interval measured at 26 hrs after infection; type: functional, organism-based
Method in brief: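 Neutropenic mice (cyclophosphamide) inoculated intramuscularly with 1.02 × 10^6 CFU/mouse. Drug given SC at 50 and 100 mg/kg q6h at 2, 8, 14 and 20 h post-infection. Thighs harvested at 26 h and weighed. Thigh CFU/g compared with the 2 h baseline (Δ reported) and with vehicle, using one-way ANOVA with Dunnett's test.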

[30] = Plasma concentration in SC dosed CD-1 mouse treated four times at 6 hrs interval measured after 1 hrs; type: ADME, organism-based
Method in brief: (§6)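 CD-1 mice dosed SC at 50 mg/kg. Plasma sampled at 0.167 to 24 h, three individual mice per time point, reported as mean and SD in ng/mL.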

[31] = Plasma concentration in SC dosed CD-1 mouse treated four times at 6 hrs interval measured after 2 hrs; type: ADME, organism-based; method in brief: as §6
[32] = Plasma concentration in SC dosed CD-1 mouse treated four times at 6 hrs interval measured after 6 hrs; type: ADME, organism-based; method in brief: as §6
[33] = Plasma protein binding in mouse; details: read-out: PPB (converted)

CC(C)(O/N=C(\C(=O)N[C@H]1CN2CC(C(=O)NCCN3C(=O)c4cc(O)c(O)cc4C3=O)=C(C(=O)O)N2C1=O)c1nc(N)sc1Cl)C(=O)O
MIC90 [1]: > 16 µg/mL
MIC [2]: > 16 µg/mL
MIC [3]: > 16 µg/mL
MIC [4]: > 16 µg/mL
MIC [5]: 16 µg/mL
MIC [6]: > 16 µg/mL
MIC [7]: 16 µg/mL
MIC [8]: 16 µg/mL
MIC [9]: 16 µg/mL
MIC [10]: > 16 µg/mL
MIC [11]: ≤ 0.25 µg/mL
MIC [12]: ≤ 0.25 µg/mL
MIC [13]: 1 µg/mL
MIC [14]: 0.5 µg/mL
MIC [15]: ≤ 0.25 µg/mL
MIC [16]: > 16 µg/mL
MIC [17]: ≤ 0.25 µg/mL
MIC [18]: ≤ 0.25 µg/mL
MIC [19]: ≤ 0.25 µg/mL
MIC [20]: ≤ 0.25 µg/mL
MIC [21]: ≤ 0.25 µg/mL
MIC [22]: ≤ 0.25 µg/mL
MIC [23]: ≤ 0.25 µg/mL
MIC [24]: ≤ 0.25 µg/mL
inhibition at 30 µM [25]: > 50%
MIC [26]: ≤ 0.25 µg/mL
MIC [27]: > 16 µg/mL
MIC [28]: > 16 µg/mL
Activity [29]: Dose-Dependent Effect
concentration at 1 h [30]: 3280 ng/mL
concentration at 2 h [31]: 3070 ng/mL
concentration at 6 h [32]: 1320 ng/mL
fraction unbound [33]: 0.06

Reference: ChEMBL document CHEMBL4842318, “A γ-lactam siderophore antibiotic effective against multidrug-resistant Pseudomonas aeruginosa, Klebsiella pneumoniae, and Acinetobacter spp” (Eur J Med Chem, 2021)
